Activity calls are given as the source filed them. The rule behind the calls is not given here.

Results on two compounds are retold here after ChEMBL document CHEMBL4000256, “Light-Regulated NO Release as a Novel Strategy To Overcome Doxorubicin Multidrug Resistance” (ACS Med Chem Lett, 2017).

Series [1] relates to M14. Kind of series: Dark toxicity in human M14 cells assessed as increase in nitrite levels at 5 uM measured after 20 mins by Griess reagent based spectrophotometric method. To be noted: m14, 20 min. Type of series: cell-based. (In general: The Griess reaction detects nitrite, a stable product of nitric oxide.)
The test system of series [2] is Fibroblast. Briefly: Dark toxicity against human fibroblasts at 5 uM measured after 20 mins by spectrophotometric method. The series is classed as cell-based. Put shortly: (§1)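 Human fibroblasts or rat H9c2 cardiomyocytes kept 20 min at room temperature in PBS, either in the dark or irradiated at λexc 400 nm, 7 mW/cm2, with or without 5 μM test agent. Cytotoxicity measured in triplicate; means ± SD, n = 3.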

Series [3] deals with Fibroblast. Kind of series: Cytotoxicity against 7 mW/cm'2 irradiated human fibroblasts at 5 uM measured after 20 mins by spectrophotometric method. Type of series: cell-based. Put shortly:
as §1

Series [4] is filed under the species Homo sapiens. Kind of series: […] in 7 mW/cm'2 irradiated human M14 cells assessed as increase in LDH release at 5 uM measured after 20 mins by spectrophotometric method.
A short description of series [5]: Induction of NO release in pH 7.4 PBS irradiated with 7 mW/cm2 light at 10 uM after 0.5 hrs in presence of calf thymus DNA by amperometric detection assay. The method in brief:
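NO release recorded during alternating light (λexc 405 nm) and dark cycles. Solution at 10 μM in PBS (pH 7.4, 10 mM, 3% DMSO), with or without 18 μM ct-DNA.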

The species entered for series [6] is Homo sapiens. Kind of series: Inhibition of Pgp in 7 mW/cm'2 irradiated human M14 cells assessed as reduction in P-gp ATPase activity at 5 uM measured after 20 mins by spectrophotometric method. Put shortly:
(§2)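 M14 melanoma cells held 20 min at room temperature in PBS under 400 nm light (7 mW/cm2) with 5 μM compound, alone or with equimolar doxorubicin. Transporter ATPase activity then measured; n = 3.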

A short description of series [7]: Stability of the compound in pH 7.4 PBS at 100 uM incubated under dark condition for >0.5 hrs. Type of series: physicochemical. To be noted: buffer, pH 7.4, 0.5 h.
The species named for series [8] is Homo sapiens. Briefly: Inhibition of ABC transporter in 7 mW/cm'2 irradiated human M14 cells assessed as increase in nitrite release at 5 uM measured after 20 mins by Griess reagent based spectrophotometric method. Put shortly:
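M14 melanoma cells held 20 min at room temperature in PBS, either in the dark or under 400 nm light (7 mW/cm2), with 5 μM compound alone or alongside 5 μM doxorubicin. Nitrite in the supernatant measured by Griess assay, in triplicate, n = 3.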

In series [9] the target is Multidrug resistance-associated protein 1 (Homo sapiens, UniProt P33527). Briefly: Inhibition of MRP1 in 7 mW/cm'2 irradiated human M14 cells assessed as nitration of tyrosine in MRP1 at 5 uM measured after 20 mins by immunoblotting. Put shortly:
(§3)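 M14 melanoma cells held 20 min at room temperature in PBS under 400 nm light (7 mW/cm2) with 5 μM compound, alone or with equimolar doxorubicin. Nitrated ABC transporters (Pgp, MRP1, MRP4, BCRP) detected by immunoblot.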

Series [10] relates to Fibroblast. Kind of series: Cytotoxicity against 7 mW/cm'2 irradiated human fibroblasts at 5 uM coadministered with DOX measured after 20 mins by spectrophotometric method. The series is classed as cell-based. The method in brief: (§4)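 Cells (M14 melanoma, human fibroblasts or rat H9c2 cardiomyocytes) kept 20 min at room temperature in PBS under 400 nm light (7 mW/cm2), alone or with 5 μM compound, given alone or with equimolar 5 μM doxorubicin. Damage read as extracellular LDH release. Triplicate measurements, n = 3.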

Series [11] relates to H9c2. Briefly: Cytotoxicity against 7 mW/cm'2 irradiated rat H9c2 cells at 5 uM coadministered with DOX measured after 20 mins by spectrophotometric method. Type of series: cell-based. To be noted: h9c2, 20 min. The method in brief:
as §4

Series [12] concerns H9c2. Kind of series: Dark toxicity against rat H9c2 cells at 5 uM measured after 20 mins co-incubated with doxorubicin by spectrophotometric method. The series is classed as cell-based. The note with it: h9c2, 20 min. Put shortly:
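Cells (M14 melanoma, human fibroblasts or rat H9c2 cardiomyocytes) kept 20 min at room temperature in PBS in the dark, with 5 μM compound, given alone or with equimolar 5 μM doxorubicin. Cytotoxicity read as extracellular LDH release. Triplicate measurements, n = 3.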

For series [13], the system named is M14. Briefly: Cytotoxicity against 7 mW/cm'2 irradiated human M14 cells assessed as increase in LDH release at 5 uM measured after 20 mins by spectrophotometric method. The series is classed as functional, cell-based. Put shortly: as §4
In general terms: Release of lactate dehydrogenase indicates damage to the cell membrane.

For series [14], the target named is T1, Broad substrate specificity ATP-binding cassette transporter ABCG2 (Homo sapiens, UniProt Q9UNQ0).
T1 sequence (Q9UNQ0 whole entry): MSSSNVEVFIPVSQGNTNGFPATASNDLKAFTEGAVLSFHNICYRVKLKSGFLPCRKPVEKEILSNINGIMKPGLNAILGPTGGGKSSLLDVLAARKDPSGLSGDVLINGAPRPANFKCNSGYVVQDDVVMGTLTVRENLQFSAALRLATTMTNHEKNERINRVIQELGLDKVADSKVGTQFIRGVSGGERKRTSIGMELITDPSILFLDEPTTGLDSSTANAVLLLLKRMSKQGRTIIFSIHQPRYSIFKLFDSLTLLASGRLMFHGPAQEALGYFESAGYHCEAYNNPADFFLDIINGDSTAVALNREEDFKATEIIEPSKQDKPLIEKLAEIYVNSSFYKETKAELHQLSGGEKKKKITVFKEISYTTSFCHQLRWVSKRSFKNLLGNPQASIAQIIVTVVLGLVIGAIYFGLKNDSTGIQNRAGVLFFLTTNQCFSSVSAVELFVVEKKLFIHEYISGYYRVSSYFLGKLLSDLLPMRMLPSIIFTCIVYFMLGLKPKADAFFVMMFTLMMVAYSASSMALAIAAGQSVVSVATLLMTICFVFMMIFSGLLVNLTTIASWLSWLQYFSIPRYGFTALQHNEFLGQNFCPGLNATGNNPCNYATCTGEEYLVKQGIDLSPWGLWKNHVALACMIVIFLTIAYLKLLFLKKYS
Briefly: Inhibition of BCRP in 7 mW/cm'2 irradiated human M14 cells assessed as reduction in ATPase activity at 5 uM measured after 20 mins in presence of doxorubicin by immunoblotting. Put shortly: as §2
(In general: In western blotting, separated proteins are transferred to a membrane and probed.)

The target in series [15] is T1, Broad substrate specificity ATP-binding cassette transporter ABCG2. Kind of series: Inhibition of BCRP in 7 mW/cm'2 irradiated human M14 cells assessed as nitration of tyrosine in BCRP at 5 uM measured after 20 mins in presence of doxorubicin by immunoblotting. The method in brief: as §3

Multidrug resistance-associated protein 1, sequence (P33527 whole entry): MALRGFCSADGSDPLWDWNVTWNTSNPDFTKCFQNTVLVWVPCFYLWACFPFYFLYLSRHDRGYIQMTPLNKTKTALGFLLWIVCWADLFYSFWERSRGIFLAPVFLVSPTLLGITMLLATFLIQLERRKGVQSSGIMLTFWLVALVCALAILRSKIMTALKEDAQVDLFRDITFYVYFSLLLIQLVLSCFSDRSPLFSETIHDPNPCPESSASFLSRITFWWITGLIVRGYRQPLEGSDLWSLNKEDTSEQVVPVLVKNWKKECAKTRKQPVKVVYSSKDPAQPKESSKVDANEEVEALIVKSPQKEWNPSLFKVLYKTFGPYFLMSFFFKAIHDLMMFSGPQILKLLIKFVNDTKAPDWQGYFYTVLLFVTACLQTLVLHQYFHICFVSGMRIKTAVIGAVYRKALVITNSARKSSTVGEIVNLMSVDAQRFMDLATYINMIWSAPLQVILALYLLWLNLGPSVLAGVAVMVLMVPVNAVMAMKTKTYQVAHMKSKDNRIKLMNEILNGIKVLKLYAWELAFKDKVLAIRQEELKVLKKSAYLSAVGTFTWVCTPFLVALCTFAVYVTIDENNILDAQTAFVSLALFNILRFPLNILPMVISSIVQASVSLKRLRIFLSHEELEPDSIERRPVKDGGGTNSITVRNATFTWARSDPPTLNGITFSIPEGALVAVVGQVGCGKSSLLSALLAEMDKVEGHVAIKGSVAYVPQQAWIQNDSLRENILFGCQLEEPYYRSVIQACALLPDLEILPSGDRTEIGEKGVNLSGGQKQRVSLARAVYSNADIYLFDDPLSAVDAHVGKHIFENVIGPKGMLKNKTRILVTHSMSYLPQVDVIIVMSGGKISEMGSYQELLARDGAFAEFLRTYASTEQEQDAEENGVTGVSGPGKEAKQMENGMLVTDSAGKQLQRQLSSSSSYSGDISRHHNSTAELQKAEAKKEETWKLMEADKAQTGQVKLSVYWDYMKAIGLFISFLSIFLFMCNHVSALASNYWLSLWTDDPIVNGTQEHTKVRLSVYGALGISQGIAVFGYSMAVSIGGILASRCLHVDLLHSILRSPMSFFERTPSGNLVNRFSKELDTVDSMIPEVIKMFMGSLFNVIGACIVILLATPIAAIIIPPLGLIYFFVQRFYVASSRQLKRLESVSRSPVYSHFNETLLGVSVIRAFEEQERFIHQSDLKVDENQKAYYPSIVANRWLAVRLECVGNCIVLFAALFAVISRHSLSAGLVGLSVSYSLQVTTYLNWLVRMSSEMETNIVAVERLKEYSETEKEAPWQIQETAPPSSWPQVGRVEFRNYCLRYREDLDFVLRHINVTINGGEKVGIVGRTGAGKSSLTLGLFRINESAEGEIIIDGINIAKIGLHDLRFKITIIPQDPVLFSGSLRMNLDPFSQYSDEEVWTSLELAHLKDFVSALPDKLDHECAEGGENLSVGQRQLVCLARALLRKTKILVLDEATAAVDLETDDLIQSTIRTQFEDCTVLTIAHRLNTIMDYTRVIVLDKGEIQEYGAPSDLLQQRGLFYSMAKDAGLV

With `COc1cccc2c1C(=O)c1c(O)c3c(c(O)c1C2=O)C[C@@](O)(C(=O)COC(=O)c1ccc(C(=O)NCCCNc2ccc([N+](=O)[O-])c(C(F)(F)F)c2)cc1)C[C@@H]3O[C@H]1C[C@H](N)[C@H](O)[C@H](C)O1.Cl`, the Activity entry in the series with M14 [1], with Fibroblast [2] and with Fibroblast [3] was “Non-Toxic” throughout. Further, the inhibition result in the series listed under Homo sapiens [4], in the series filed under Homo sapiens [6] and in the series filed under Homo sapiens [8] was “Active” throughout. Also, the outcome in [5] was Active. Besides, in series [7], the Stability entry is “Stable”. Besides, the “inhibition (INH)” value in series [9] is reported as “Active”.

In the case of `NCCCNc1ccc([N+](=O)[O-])c(C(F)(F)F)c1`, the Activity result in the series on M14 [1], in the series with Fibroblast [2], in the series on Fibroblast [10], in the series with Fibroblast [3], in the series with H9c2 [11] and in the series on H9c2 [12] was “Non-Toxic” throughout. Moreover, the inhibition entry in the series listed under Homo sapiens [6] and in the series filed under Homo sapiens [8] was “Active” in each case. Besides, the outcome in the series on M14 [13] was inactive. Further, the “inhibition (INH)” value in series [14], in [15] and in [9] was “Active” each time.
